Experimental data from ChEMBL document CHEMBL3392986, “Hydroxamic acids block replication of hepatitis C virus” (J Med Chem, 2015).
Calls of active or inactive are those of the source.

What was measured:
[1] = Therapeutic index, ratio of CC50 for human HuH7 cells to EC50 for HCV genotype 1b infected in human Huh7 cells; settings: HuH7 cells
Hepatitis C virus [2] = assay: Antiviral activity against HCV genotype 1b infected in human Huh7 cells assessed as reduction in viral RNA level at 2 uM after 3 days by RT-qPCR; format: functional, Hepacivirus hominis, Huh-7; set-up: scale not given: the % may be the effect or the level left
Method in brief: (§1)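 Replicon-bearing Huh7 cells, 6 X 10^3 per well, exposed to compound in DMSO or DMSO alone for three days at 37 °C/5% CO2. Replicon RNA quantified by TaqMan Cells-to-CT RT-qPCR with NS5B primers/probe, using GAPDH in parallel wells as reference. Level relative to DMSO-treated cells calculated as 2-∆∆CT. Triplicate wells.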

Hepatitis C virus [3] = assay: Antiviral activity against HCV genotype 1b infected in human Huh7 cells assessed as reduction in viral RNA level at 0.5 uM after 3 days by RT-qPCR; format: functional, Hepacivirus hominis, Huh-7; set-up: scale not given: the % may be the effect or the level left; settings: in the assay text read “2 uM” for “0.5 uM”; method in brief: as §1
[4] = target: Histone deacetylase 1 (Homo sapiens) (UniProt Q13547); assay: Inhibition of full length C-terminal GST-tagged human HDAC1 expressed in baculovirus expression system assessed as inhibition of fluorophore 7-amino-4-methylcoumarin release by fluorescence assay
[5] = target: T1, Histone deacetylase 7 (Homo sapiens) (UniProt Q8WUI4); assay: Inhibition of full length N-terminal GST-tagged human HDAC7 (amino acids 518 to end) expressed in baculovirus expression system assessed as inhibition of fluorophore 7-amino-4-methylcoumarin release by fluorescence assay
T1 sequence (whole entry): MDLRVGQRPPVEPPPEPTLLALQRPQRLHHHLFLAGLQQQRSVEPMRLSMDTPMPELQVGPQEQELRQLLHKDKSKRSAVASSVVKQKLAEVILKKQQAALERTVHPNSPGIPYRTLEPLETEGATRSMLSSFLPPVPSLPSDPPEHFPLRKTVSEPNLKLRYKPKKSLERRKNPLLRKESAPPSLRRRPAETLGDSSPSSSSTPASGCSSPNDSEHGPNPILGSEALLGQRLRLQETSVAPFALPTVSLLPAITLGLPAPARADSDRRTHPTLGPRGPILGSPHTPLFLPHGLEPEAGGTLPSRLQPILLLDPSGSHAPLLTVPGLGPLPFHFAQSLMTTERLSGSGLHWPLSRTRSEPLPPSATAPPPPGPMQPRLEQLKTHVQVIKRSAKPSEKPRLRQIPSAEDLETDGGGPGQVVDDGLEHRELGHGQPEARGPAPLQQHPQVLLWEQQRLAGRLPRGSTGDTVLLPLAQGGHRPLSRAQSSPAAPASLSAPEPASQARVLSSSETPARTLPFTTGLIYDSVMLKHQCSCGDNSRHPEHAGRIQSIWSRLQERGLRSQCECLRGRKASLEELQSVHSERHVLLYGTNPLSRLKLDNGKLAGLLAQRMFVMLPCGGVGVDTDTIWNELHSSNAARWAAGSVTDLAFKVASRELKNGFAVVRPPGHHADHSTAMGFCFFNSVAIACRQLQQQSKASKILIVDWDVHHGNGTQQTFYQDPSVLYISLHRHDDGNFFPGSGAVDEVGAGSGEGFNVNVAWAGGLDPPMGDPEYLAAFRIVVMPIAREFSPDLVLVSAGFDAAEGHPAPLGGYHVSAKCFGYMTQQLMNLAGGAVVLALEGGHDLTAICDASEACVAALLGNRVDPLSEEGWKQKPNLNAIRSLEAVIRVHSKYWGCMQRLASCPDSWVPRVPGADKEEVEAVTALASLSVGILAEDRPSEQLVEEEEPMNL

[6] = target: T2, Histone deacetylase 8 (Homo sapiens) (UniProt Q9BY41); assay: Inhibition of full length human HDAC8 expressed in Escherichia coli assessed as inhibition of fluorophore 7-amino-4-methylcoumarin release by fluorescence assay
T2 sequence (whole entry): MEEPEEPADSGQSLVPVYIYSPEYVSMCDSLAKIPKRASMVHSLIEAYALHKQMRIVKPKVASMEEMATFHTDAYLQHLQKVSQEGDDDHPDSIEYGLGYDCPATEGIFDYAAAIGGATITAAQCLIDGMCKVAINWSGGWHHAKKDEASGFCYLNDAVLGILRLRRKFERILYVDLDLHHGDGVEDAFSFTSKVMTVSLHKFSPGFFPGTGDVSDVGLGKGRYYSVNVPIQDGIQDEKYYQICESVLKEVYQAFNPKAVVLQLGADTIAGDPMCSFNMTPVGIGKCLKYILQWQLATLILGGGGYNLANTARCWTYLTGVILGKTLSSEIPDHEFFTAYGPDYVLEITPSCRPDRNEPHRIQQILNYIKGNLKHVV

[7] = target: T3, Polyamine deacetylase HDAC10 (Homo sapiens) (UniProt Q969S8); assay: Inhibition of full length N-terminal GST-tagged human HDAC10 (amino acids 1 to 631 ) expressed in baculovirus expression system assessed as inhibition of fluorophore 7-amino-4-methylcoumarin release by fluorescence assay
T3 sequence (whole entry): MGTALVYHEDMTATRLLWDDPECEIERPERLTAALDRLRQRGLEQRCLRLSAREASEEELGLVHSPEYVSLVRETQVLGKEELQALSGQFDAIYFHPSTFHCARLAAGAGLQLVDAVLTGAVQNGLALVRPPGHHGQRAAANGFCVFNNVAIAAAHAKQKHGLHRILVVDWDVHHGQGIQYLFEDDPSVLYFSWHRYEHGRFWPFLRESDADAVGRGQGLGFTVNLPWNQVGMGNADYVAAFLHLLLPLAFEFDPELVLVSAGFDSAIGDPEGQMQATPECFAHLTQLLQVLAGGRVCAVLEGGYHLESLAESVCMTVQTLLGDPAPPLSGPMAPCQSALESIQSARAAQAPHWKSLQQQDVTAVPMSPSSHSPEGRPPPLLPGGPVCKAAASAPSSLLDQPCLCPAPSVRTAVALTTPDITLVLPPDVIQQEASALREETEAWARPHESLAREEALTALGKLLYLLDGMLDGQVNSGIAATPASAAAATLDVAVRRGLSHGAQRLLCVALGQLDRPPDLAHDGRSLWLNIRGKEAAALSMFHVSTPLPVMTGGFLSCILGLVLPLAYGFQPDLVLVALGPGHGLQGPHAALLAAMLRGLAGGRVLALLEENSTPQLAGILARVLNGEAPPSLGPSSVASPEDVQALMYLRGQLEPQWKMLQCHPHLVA

[8] = target: Matrix metalloproteinase-9 (Homo sapiens) (UniProt P14780); assay: Inhibition of human recombinant MMP9 catalytic domain (107 to 449 aa) expressed in Escherichia coli
[9] = target: Macrophage metalloelastase (Homo sapiens) (UniProt P39900); assay: Inhibition of human recombinant MMP12 catalytic domain (99 to 271 aa) expressed in Escherichia coli
[10] = target: Matrix metalloproteinase-14 (Homo sapiens) (UniProt P50281); assay: Inhibition of human recombinant […] catalytic domain (112 to 298 aa) expressed in Escherichia coli
[11] = target: Disintegrin and metalloproteinase domain-containing protein 17 (Homo sapiens) (UniProt P78536); assay: Inhibition of human recombinant TACE catalytic domain (215 to 671 aa) expressed in Escherichia coli
Hepacivirus hominis = assay: Inhibition of HCV NS5B RNA dependent RNA polymerase

Chain of Matrix metalloproteinase-9 (Homo sapiens) (P14780 whole entry, the tested form may be a part): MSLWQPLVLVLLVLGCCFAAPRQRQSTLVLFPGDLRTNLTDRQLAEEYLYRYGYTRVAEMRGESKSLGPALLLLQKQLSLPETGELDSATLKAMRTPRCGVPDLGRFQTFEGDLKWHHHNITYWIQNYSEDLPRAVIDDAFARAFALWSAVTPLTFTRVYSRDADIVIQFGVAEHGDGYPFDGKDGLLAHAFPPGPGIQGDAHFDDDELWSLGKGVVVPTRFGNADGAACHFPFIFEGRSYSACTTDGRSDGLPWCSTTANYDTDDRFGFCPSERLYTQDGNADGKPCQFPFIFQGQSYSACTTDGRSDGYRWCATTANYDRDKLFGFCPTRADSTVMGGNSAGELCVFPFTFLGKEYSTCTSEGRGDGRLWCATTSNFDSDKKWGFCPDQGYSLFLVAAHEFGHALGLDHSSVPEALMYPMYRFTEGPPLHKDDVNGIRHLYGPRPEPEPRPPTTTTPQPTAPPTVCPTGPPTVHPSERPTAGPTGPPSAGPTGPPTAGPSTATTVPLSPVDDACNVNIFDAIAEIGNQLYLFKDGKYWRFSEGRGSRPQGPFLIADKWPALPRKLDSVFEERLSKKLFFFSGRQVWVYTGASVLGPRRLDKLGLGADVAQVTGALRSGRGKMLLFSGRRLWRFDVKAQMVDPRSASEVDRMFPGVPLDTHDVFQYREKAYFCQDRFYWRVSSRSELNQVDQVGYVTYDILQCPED
Chain of Disintegrin and metalloproteinase domain-containing protein 17 (Homo sapiens) (P78536 whole entry, the tested form may be a part): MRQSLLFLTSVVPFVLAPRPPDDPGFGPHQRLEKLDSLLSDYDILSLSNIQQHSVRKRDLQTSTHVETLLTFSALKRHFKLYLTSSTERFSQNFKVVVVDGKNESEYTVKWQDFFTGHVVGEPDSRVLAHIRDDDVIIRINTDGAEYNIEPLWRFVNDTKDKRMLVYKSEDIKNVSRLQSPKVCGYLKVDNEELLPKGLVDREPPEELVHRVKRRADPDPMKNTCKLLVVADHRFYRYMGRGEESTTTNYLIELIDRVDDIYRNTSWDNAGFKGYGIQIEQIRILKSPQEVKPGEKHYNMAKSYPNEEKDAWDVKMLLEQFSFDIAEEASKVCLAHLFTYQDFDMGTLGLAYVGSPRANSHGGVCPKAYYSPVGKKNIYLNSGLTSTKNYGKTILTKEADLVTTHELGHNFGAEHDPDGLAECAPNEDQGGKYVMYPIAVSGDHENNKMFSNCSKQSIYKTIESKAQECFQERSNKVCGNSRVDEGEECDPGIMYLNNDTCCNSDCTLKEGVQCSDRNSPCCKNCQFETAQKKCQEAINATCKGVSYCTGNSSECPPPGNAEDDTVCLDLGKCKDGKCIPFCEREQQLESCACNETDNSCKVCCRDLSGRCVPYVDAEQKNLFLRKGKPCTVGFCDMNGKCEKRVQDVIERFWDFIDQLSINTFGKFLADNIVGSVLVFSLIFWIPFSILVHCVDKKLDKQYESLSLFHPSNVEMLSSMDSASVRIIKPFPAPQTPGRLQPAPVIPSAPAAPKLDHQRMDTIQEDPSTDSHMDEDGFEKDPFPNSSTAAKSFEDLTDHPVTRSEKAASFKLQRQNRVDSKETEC
Chain of Macrophage metalloelastase (Homo sapiens) (P39900 106-470 limits assumed): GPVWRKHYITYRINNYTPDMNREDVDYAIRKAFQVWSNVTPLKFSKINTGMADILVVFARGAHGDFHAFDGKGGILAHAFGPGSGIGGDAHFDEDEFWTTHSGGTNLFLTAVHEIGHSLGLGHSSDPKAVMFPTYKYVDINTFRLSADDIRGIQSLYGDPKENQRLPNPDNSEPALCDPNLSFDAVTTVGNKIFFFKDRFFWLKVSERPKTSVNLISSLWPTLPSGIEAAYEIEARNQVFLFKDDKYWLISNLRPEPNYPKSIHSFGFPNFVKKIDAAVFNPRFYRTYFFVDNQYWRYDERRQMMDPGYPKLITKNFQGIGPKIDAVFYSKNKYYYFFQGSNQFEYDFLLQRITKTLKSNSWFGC
Chain of Histone deacetylase 1 (Homo sapiens) (Q13547 whole entry, the tested form may be a part): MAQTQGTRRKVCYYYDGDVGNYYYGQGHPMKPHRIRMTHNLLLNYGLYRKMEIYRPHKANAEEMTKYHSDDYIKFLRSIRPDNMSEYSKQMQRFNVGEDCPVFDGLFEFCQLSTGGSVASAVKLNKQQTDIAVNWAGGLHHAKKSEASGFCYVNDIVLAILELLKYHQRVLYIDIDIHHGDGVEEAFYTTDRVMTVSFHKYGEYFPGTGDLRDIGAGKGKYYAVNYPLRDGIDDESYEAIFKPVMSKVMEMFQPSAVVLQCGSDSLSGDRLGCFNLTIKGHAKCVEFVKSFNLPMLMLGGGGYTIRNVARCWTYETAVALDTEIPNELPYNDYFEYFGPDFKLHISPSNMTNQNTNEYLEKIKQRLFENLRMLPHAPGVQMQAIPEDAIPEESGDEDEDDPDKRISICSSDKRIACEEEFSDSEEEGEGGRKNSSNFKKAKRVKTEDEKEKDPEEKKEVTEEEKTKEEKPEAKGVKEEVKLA

O=C(NO)c1sc2ccccc2c1S(=O)(=O)c1ccccc1
inactive: inhibition [4] | inhibition [5] | inhibition [7] | inhibition [11] | inhibition (Hepacivirus hominis)
active: inhibition [6] | inhibition [8] | inhibition [9] | inhibition [10]
75%: Activity (Hepatitis C virus [2]) | Activity (Hepatitis C virus [3])
93: selectivity ratio [1]
